Activity calls are given as the source filed them. The calls are words filed in the database; no cut-off is given here. Where a SMILES comes first, the peptide text is derived from it. Bridges are numbered along the chain shown (N, C = ends). [ ]: non-standard residue; d: D form. S5 = C=CCCC[C@](C)(N)C(=O)O; hCys = N[C@@H](CCS)C(=O)O
Legend:
[1] = biological target: T1, Relaxin receptor 1 (Homo sapiens) (UniProt Q9HBX9); experiment: Agonist activity at RXFP1 receptor (unknown origin) expressed in HEK-293T cells cotransfected with beta-galactosidase assessed as cAMP activation at 10 uM by beta-galactosidase reporter gene assay; type: functional, cell-based
T1 sequence (whole entry): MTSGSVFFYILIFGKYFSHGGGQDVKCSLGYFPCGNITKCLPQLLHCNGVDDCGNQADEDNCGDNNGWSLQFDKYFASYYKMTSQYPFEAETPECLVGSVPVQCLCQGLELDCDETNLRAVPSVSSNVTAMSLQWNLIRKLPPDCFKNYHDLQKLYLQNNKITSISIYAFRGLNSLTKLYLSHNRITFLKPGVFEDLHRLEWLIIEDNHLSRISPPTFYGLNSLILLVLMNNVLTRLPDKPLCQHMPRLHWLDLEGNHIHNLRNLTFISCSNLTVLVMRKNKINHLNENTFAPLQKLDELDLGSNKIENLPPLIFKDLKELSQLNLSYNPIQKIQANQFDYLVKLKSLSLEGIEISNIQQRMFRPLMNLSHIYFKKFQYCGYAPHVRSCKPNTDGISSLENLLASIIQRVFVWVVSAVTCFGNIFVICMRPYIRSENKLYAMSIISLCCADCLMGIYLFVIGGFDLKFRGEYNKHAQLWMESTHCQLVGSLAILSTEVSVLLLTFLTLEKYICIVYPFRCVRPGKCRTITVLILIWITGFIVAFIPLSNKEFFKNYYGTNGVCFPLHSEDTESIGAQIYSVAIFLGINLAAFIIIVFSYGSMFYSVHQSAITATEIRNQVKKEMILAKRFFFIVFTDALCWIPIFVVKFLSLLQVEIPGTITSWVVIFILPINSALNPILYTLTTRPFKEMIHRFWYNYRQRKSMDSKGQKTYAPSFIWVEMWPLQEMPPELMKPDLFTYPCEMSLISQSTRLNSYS
Method in brief: (§1)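 Tested for RXFP1 activation at concentrations up to 10 µM, alongside the […] as a reference.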

[2] = biological target: T2, Relaxin receptor 1 (Homo sapiens, UniProt Q9HBX9); experiment: (§2) Agonist activity at RXFP1 receptor (unknown origin) expressed in HEK-293T cells cotransfected with beta-galactosidase assessed as cAMP activation by beta-galactosidase reporter gene assay; type: functional, cell-based; method in brief: as §1
T2 sequence (Q9HBX9 whole entry): T1 sequence (whole entry)

[3] = biological target: T3, Relaxin-3 receptor 1 (Homo sapiens, UniProt Q9NSD7); experiment: Displacement of Eu-H3/15 from human RXFP3 receptor expressed in CHOK1 cells by time-resolved fluorescent whole cell binding assay; type: cell-based
T3 sequence (Q9NSD7 whole entry): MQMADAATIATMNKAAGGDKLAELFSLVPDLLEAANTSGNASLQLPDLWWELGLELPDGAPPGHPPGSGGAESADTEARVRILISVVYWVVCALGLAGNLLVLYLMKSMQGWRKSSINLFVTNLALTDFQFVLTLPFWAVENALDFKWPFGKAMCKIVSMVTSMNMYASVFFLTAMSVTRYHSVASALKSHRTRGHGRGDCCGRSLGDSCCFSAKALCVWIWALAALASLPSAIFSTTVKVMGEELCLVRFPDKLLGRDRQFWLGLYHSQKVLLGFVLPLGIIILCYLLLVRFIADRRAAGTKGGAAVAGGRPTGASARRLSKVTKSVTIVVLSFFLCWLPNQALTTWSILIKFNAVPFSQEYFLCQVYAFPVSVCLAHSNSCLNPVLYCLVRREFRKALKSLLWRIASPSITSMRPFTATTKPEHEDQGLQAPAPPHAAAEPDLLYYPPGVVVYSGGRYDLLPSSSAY

[4] = biological target: T3, Relaxin-3 receptor 1; experiment: Agonist activity at human RXFP3 receptor expressed in CHOK1 cells cotransfected with beta-galactosidase assessed as inhibition of forskolin-stimulated cAMP by beta-galactosidase reporter gene assay; type: functional, cell-based
[5] = biological target: T4, Relaxin-3 receptor 2 (Homo sapiens, UniProt Q8TDU9); experiment: Agonist activity at human RXFP4 receptor expressed in CHOK1 cells cotransfected with beta-galactosidase assessed as inhibition of forskolin-stimulated cAMP by beta-galactosidase reporter gene assay; type: functional, cell-based
T4 sequence (Q8TDU9 whole entry): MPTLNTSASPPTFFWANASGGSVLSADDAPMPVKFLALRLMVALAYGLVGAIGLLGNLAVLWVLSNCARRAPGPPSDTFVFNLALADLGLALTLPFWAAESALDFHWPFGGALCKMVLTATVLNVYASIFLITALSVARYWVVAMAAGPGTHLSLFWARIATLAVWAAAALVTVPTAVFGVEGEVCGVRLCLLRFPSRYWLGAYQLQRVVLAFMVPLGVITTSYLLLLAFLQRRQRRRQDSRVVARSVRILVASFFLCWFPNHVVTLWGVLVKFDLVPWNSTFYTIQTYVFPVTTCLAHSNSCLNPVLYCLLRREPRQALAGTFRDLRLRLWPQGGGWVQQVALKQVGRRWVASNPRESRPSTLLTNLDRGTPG

[6] = biological target: T4, Relaxin-3 receptor 2; experiment: Displacement of Eu-INSL5 from human RXFP4 receptor expressed in CHOK1 cells by time-resolved fluorescent whole cell binding assay; type: cell-based
[7] = biological target: T1, Relaxin receptor 1 (Homo sapiens); experiment: as §2; type: functional, cell-based; method in brief: as §1

| SMILES | Activity [1] | EC50 [2] | Ki [3] | EC50 [4] | EC50 [5] | pKi [6] | pEC50 [7] | Ki [6] |
| --- | --- | --- | --- | --- | --- | --- | --- | --- |
| CC[C@H](C)[C@H](NC(=O)[C@H](C)NC(=O)[C@@H](NC(=O)[C@H](CCC(N)=O)NC(=O)[C@H](C)NC(=O)[C@H](CCCNC(=N)N)NC(=O)[C@@H](NC(=O)[C@H](CC(C)C)NC(=O)[C@H](CCC(=O)O)NC(=O)[C@H](CCCNC(=N)N)NC(=O)CNC(=O)[C@H](CS)NC(=O)[C@H](CC(C)C)NC(=O)[C@H](CCCCN)NC(=O)[C@@H](NC(=O)[C@@H](NC(=O)[C@H](CCC(=O)O)NC(=O)[C@H](CCC(=O)O)NC(=O)[C@H](CCSC)NC(=O)[C@H](Cc1c[nH]c2ccccc12)NC(=O)[C@H](CO)NC(=O)[C@@H](N)CC(=O)O)C(C)C)[C@@H](C)CC)C(C)C)[C@@H](C)CC)C(=O)N[C@@H](CS)C(=O)NCC(=O)N[C@@H](CCSC)C(=O)N[C@@H](CO)C(=O)N[C@H](C(=O)N[C@@H](Cc1c[nH]c2ccccc12)C(=O)N[C@@H](CO)C(=O)O)[C@@H](C)O | inactive | > 10000 nM |  |  |  |  |  |  |
| CC[C@H](C)[C@@H]1NC(=O)[C@H](Cc2ccccc2)NC(=O)[C@@](C)(NC(=O)[C@H](CCCNC(=N)N)NC(=O)CNC(=O)[C@H](CO)NC(=O)[C@H](CC(C)C)NC(=O)[C@H](CCCNC(=N)N)NC(=O)[C@@H](NC(=O)CNC(C)=O)C(C)C)CCC/C=C/CCC[C@@](C)(C(=O)N[C@H](C(=O)N[C@H](C(=O)N[C@@H](Cc2ccccc2)C(=O)N[C@H](C(=O)N[C@@H](CO)C(=O)NCC(=O)NCC(=O)N[C@@H](CO)C(=O)N[C@@H](CCCNC(=N)N)C(=O)N[C@@H](Cc2c[nH]c3ccccc23)C(=O)O)[C@@H](C)O)[C@@H](C)CC)C(C)C)NC(=O)[C@H](CCCNC(=N)N)NC1=O (Ac-GVRLSGR[S5]FIR[S5]VIFTSGGSRW-OH; staple (E) 8-12) | inactive |  | 229 nM | 11.7 nM |  |  |  |  |
| CC[C@H](C)[C@H](NC(=O)[C@H](Cc1ccccc1)NC(=O)[C@H](CCC(=O)O)NC(=O)[C@H](CCCNC(=N)N)NC(=O)CNC(=O)[C@H](CO)NC(=O)[C@H](CC(C)C)NC(=O)[C@H](CCCNC(=N)N)NC(C)=O)C(=O)N[C@@H](CCCNC(=N)N)C(=O)N[C@@]1(C)CCC/C=C\CCC[C@@](C)(C(=O)N[C@@H](CO)C(=O)NCC(=O)NCC(=O)N[C@@H](CO)C(=O)N[C@@H](CCCNC(=N)N)C(=O)N[C@@H](Cc2c[nH]c3ccccc23)C(=O)O)NC(=O)[C@H](Cc2ccccc2)NC(=O)[C@H]([C@@H](C)CC)NC(=O)[C@H](C(C)C)NC1=O (Ac-RLSGREFIR[S5]VIF[S5]SGGSRW-OH; staple (Z) 10-14) | inactive |  | 603 nM | > 10000 nM | > 10000 nM | inactive | inactive |  |
| CC[C@H](C)[C@@H]1NC(=O)[C@H](Cc2ccccc2)NC(=O)[C@@H](NC(=O)[C@H](CCCNC(=N)N)NC(=O)CNC(=O)[C@H](CO)NC(C)=O)CCC(=O)NCCCC[C@@H](C(=O)N[C@H](C(=O)N[C@H](C(=O)N[C@@H](Cc2ccccc2)C(=O)N[C@H](C(=O)N[C@@H](CO)C(=O)NCC(=O)NCC(=O)N[C@@H](CO)C(=O)N[C@@H](CCCNC(=N)N)C(=O)N[C@@H](Cc2c[nH]c3ccccc23)C(=O)O)[C@@H](C)O)[C@@H](C)CC)C(C)C)NC(=O)[C@H](CCCNC(=N)N)NC1=O (Ac-SGREFIRKVIFTSGGSRW-OH; lactam 4-8) | inactive |  |  | > 1000 nM | 537 nM |  |  | > 10000 nM |
| CC[C@H](C)[C@@H]1NC(=O)[C@H](Cc2ccccc2)NC(=O)[C@@H](NC(=O)[C@H](CCCNC(=N)N)NC(=O)CNC(=O)[C@H](CO)NC(C)=O)CCSSCC[C@@H](C(=O)N[C@H](C(=O)N[C@H](C(=O)N[C@@H](Cc2ccccc2)C(=O)N[C@H](C(=O)N[C@@H](CO)C(=O)NCC(=O)NCC(=O)N[C@@H](CO)C(=O)N[C@@H](CCCNC(=N)N)C(=O)N[C@@H](Cc2c[nH]c3ccccc23)C(=O)O)[C@@H](C)O)[C@@H](C)CC)C(C)C)NC(=O)[C@H](CCCNC(=N)N)NC1=O (Ac-SGR[hCys]FIR[hCys]VIFTSGGSRW-OH; disulfide 4-8) | inactive |  | 2510 nM | > 10000 nM | 3720 nM |  |  | > 10000 nM |
| CC[C@H](C)[C@@H]1NC(=O)[C@H](Cc2ccccc2)NC(=O)[C@@](C)(NC(=O)[C@H](CCCNC(=N)N)NC(=O)CNC(=O)[C@H](CO)NC(=O)[C@H](CC(C)C)NC(=O)[C@H](CCCNC(=N)N)NC(=O)[C@@H](NC(=O)CN)C(C)C)CCC/C=C/CCC[C@@](C)(C(=O)N[C@H](C(=O)N[C@H](C(=O)N[C@@H](Cc2ccccc2)C(=O)N[C@H](C(=O)N[C@@H](CO)C(=O)NCC(=O)NCC(=O)N[C@@H](CO)C(=O)N[C@@H](CCCNC(=N)N)C(=O)N[C@@H](Cc2c[nH]c3ccccc23)C(=O)O)[C@@H](C)O)[C@@H](C)CC)C(C)C)NC(=O)[C@H](CCCNC(=N)N)NC1=O (H-GVRLSGR[S5]FIR[S5]VIFTSGGSRW-OH; staple (E) 8-12) | inactive |  | 93.3 nM | 4.47 nM | 316 nM |  | inactive | 275 nM |
| CC[C@H](C)[C@H](NC(=O)[C@H](Cc1ccccc1)NC(=O)[C@H](CCC(=O)O)NC(=O)[C@H](CCCNC(=N)N)NC(=O)CNC(=O)[C@H](CO)NC(=O)[C@H](CC(C)C)NC(=O)[C@@H](N)CCCNC(=N)N)C(=O)N[C@@H](CCCNC(=N)N)C(=O)N[C@@]1(C)CCC/C=C\CCC[C@@](C)(C(=O)N[C@@H](CO)C(=O)NCC(=O)NCC(=O)N[C@@H](CO)C(=O)N[C@@H](CCCNC(=N)N)C(=O)N[C@@H](Cc2c[nH]c3ccccc23)C(=O)O)NC(=O)[C@H](Cc2ccccc2)NC(=O)[C@H]([C@@H](C)CC)NC(=O)[C@H](C(C)C)NC1=O (H-RLSGREFIR[S5]VIF[S5]SGGSRW-OH; staple (Z) 10-14) | inactive |  | 575 nM | > 10000 nM | 2750 nM |  | inactive | > 10000 nM |
| CC[C@H](C)[C@@H]1NC(=O)[C@H](Cc2ccccc2)NC(=O)[C@@](C)(NC(=O)[C@H](CCCNC(=N)N)NC(=O)CNC(=O)[C@H](CO)NC(=O)[C@H](CC(C)C)NC(=O)[C@@H](N)CCCNC(=N)N)CCC/C=C/CCC[C@@](C)(C(=O)N[C@H](C(=O)N[C@H](C(=O)N[C@@H](Cc2ccccc2)C(=O)N[C@H](C(=O)N[C@@H](CO)C(=O)NCC(=O)NCC(=O)N[C@@H](CO)C(=O)N[C@@H](CCCNC(=N)N)C(=O)N[C@@H](Cc2c[nH]c3ccccc23)C(=O)O)[C@@H](C)O)[C@@H](C)CC)C(C)C)NC(=O)[C@H](CCCNC(=N)N)NC1=O (H-RLSGR[S5]FIR[S5]VIFTSGGSRW-OH; staple (E) 6-10) | inactive |  |  | 3.55 nM | 123 nM |  | inactive |  |
| CC[C@H](C)[C@@H]1NC(=O)[C@H](Cc2ccccc2)NC(=O)[C@@](C)(NC(=O)[C@H](CCCNC(=N)N)NC(=O)CNC(=O)[C@@H](N)CO)CCC/C=C/CCC[C@@](C)(C(=O)N[C@H](C(=O)N[C@H](C(=O)N[C@@H](Cc2ccccc2)C(=O)N[C@H](C(=O)N[C@@H](CO)C(=O)NCC(=O)NCC(=O)N[C@@H](CO)C(=O)N[C@@H](CCCNC(=N)N)C(=O)N[C@@H](Cc2c[nH]c3ccccc23)C(=O)O)[C@@H](C)O)[C@@H](C)CC)C(C)C)NC(=O)[C@H](CCCNC(=N)N)NC1=O (H-SGR[S5]FIR[S5]VIFTSGGSRW-OH; staple (E) 4-8) | inactive |  | 151 nM | 4.47 nM | 191 nM |  | inactive | 407 nM |

From ChEMBL document CHEMBL4431328, “Development of a Single-Chain Peptide Agonist of the Relaxin-3 Receptor Using Hydrocarbon Stapling” (J Med Chem, 2016)
